A short description of series [1]: Kinetic solubility of compound at pH 2. The format is physicochemical. The following applies: buffer, read-out: Kinetic_solubility.
Series [2] in a line: Kinetic solubility of compound at pH 7.4. The conditions noted are these: buffer, read-out: Kinetic_solubility. The format is physicochemical.
Another series has as its target Protein O-GlcNAcase (Homo sapiens, UniProt O60502). Kind of series: Inhibition of OGA in HEK293 cells induced with human Tau […] mutant assessed as increase in O-GlcNAcylated protein levels measured after 6 hrs by Hoechst 33342 dye based fluorescence analysis. The format is cell-based. The method, boiled down: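 Janssen HEK293 line inducible for P301L human Tau 2N4R, seeded two days before at 4000 cells/well in low-glucose assay medium. Compound exposure 6 h with 0.2% DMSO. Cells fixed with 4% PFA, permeabilized, then stained with CTD110.6 anti-O-GlcNAc (1/1000, 4 °C overnight) and a fluorescent secondary. Readout was 488 nm intensity over nine fields; Hoechst nuclei counted. Thiamet-G 200 μM defined maximum. IC50 by nonlinear regression.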

Series [3] in a line: Inhibition of human recombinant full-length OGA transcript variant 1 expressed in HEK293T cells using FM-GlcNAc as substrate preincubated for 60 mins followed by addition of substrate and measured after 6 hrs by fluorescence assay. The method, boiled down: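 Full-length human OGA, 2 nM, preincubated with compound for 60 min at room temperature. FM-GlcNAc substrate at 100 μM final, in 200 mM citrate/phosphate pH 7.2 with 0.005% Tween-20 and ≤1% DMSO. Run 6 h at room temperature, stopped with 500 mM carbonate pH 11.0. Fluorescence read at 485/538 nm. IC50 and Hill coefficient from least-squares fit, normalised to no-inhibitor and saturating reference controls.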

Series [4] in a line: Dissociation constant, pKa of the compound. It counts as physicochemical.
The test system of another series is P-gp (MDR1). Nature of the series: Efflux ratio of apparent permeability across basolateral to apical over apical to basolateral side in MDCK2-MDR1 cells at 5 uM measured after 120 mins in absence of P-gp inhibitor GF120918 by LC-MS/MS analysis. The following applies: dog, MDCK-MDR1.
Series [5] is described as follows: in vitro. The conditions noted are these: mouse, liver microsomes, CLH. (In general: Liver microsomes are a subcellular fraction often used to study metabolism.)
Series [6] can be described thus: in vitro. The conditions noted are these: human, liver microsomes, CLH.
A short description of series [7]: Inhibition of clostridium perfringens OGA using FM-GlcNAc as substrate preincubated for 60 mins followed by addition of substrate and measured after 6 hrs by fluorescence assay.
Series [8] is described as follows: Oral bioavailability in male CD1 mouse at 30 mg/kg, compound dissolved in water measured after 24 hrs by LC-MS/MS analysis. The following applies: in vivo. The format is ADME, organism-based. The method, boiled down: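 Male CD1 mice, three per arm: 1 mg/kg iv in 0.9% saline and 30 mg/kg po as a solution in water adjusted to about pH 4. Serial blood to 24 h. Plasma levels measured by LC-MS/MS after acetonitrile precipitation. Bioavailability derived from iv and po exposure.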

Series [9] can be described thus: AUC (0 to last) in male CD1 mouse at 30 mg/kg, po compound dissolved in water measured after 24 hrs by LC-MS/MS analysis. The conditions noted are these: in vivo. The format is ADME, organism-based. The arrangement: route oral, time 24 hrs, dose 30 mg/kg. The procedure, abridged: (§1)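 Three male CD1 mice per arm; oral solution in water adjusted to about pH 4. Blood taken at 0.5, 1, 2, 4, 7 and 24 h. Plasma protein-precipitated with acetonitrile and the supernatant quantified by qualified LC-MS/MS.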

The nature of series [10]: Cmax in male CD1 mouse at 30 mg/kg, po compound dissolved in water measured after 24 hrs by LC-MS/MS analysis. The arrangement: route oral, dose 30 mg/kg, time 24 hrs. The conditions noted are these: in vivo. It counts as ADME, organism-based. The method, boiled down: as §1
Series [11] can be described thus: Volume of distribution at steady state in male CD1 mouse at 1 mg/kg, iv compound dissolved in saline measured after 24 hrs by LC-MS/MS analysis. It counts as ADME, organism-based. The following applies: in vivo, read-out: Vdss. The procedure, abridged:
(§2)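 Single 1 mg/kg iv dose in 0.9% saline to three male CD1 mice. Blood sampled at 0.117, 0.333, 1, 2, 4, 7 and 24 h. Plasma prepared by acetonitrile protein precipitation and analysed by qualified LC-MS/MS.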

Series [12] can be described thus: Clearance in male CD1 mouse at 1 mg/kg, iv compound dissolved in saline measured after 24 hrs by LC-MS/MS analysis. The format is ADME, organism-based. The following applies: in vivo. The method, boiled down:
as §2

Structures are written as SMILES. In brackets after ≈: the same amount, converted by molar mass.

What is called IC50 is the concentration needed to halve the response being measured. As usually defined, the pKa is the pH at which an ionisable group is half protonated. A lower pKa goes with a stronger acid or weaker base. The term efflux ratio denotes the permeability from basolateral to apical divided by that in the opposite direction, in the common usage. For orientation: microsomal CLint means the rate of metabolic loss divided by the concentration. Low values mean greater metabolic stability, high ones faster metabolism. Usually bioavailability stands for dose-corrected exposure relative to a reference, in per cent. The low end stands for little systemic uptake, the high end for much systemic uptake. The term AUC(0-t) denotes the area under the concentration-time curve up to a stated or last time point. The low end stands for low exposure, the high end for high exposure. Broadly, the Cmax is the highest concentration seen after dosing. As usually defined, the clearance is the rate of elimination divided by the concentration. A high value points to efficient removal.

Sequence of Protein O-GlcNAcase (O60502 whole entry, looked up, stated change not applied): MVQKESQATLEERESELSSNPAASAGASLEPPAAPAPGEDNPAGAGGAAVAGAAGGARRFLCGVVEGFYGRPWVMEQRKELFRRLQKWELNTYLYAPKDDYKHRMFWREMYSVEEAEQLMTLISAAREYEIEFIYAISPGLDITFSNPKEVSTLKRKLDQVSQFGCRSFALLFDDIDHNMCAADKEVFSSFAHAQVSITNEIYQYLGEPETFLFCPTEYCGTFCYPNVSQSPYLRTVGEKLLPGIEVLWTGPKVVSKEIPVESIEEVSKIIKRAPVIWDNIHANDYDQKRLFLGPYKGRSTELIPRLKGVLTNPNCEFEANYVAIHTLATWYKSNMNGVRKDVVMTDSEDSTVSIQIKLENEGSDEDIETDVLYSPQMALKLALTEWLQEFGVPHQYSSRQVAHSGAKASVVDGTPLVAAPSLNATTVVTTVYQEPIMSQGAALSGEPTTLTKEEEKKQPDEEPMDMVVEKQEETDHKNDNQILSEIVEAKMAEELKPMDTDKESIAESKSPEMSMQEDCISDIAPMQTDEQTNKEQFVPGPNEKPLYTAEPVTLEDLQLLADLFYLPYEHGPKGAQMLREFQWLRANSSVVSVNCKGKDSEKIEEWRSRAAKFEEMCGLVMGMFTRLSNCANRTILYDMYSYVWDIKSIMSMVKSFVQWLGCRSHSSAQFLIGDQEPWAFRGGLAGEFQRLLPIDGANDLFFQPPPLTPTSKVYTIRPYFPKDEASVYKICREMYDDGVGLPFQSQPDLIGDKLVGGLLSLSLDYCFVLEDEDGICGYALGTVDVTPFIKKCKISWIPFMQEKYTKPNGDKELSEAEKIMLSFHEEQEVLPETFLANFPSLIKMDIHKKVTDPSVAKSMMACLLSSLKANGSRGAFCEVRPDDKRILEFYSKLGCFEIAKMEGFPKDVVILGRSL

On to `CC(=O)Nc1ncc(CN2CCC3(CCN(c4cc(C)nc5ccccc45)C3)C2)s1` (racemic), for which the solubility kinetic in series [1] came out at 87 µM (≈ 36.7 µg/mL); in [2], 71 µM (≈ 29.9 µg/mL). Besides, the IC50 was found to be 39 nM on Protein O-GlcNAcase and 9 nM in [3].
Consider `Cc1cc(N2CCC3(CCNC3)C2)n2ncnc2n1` (racemic), for which the IC50 is > 10000 nM at Protein O-GlcNAcase and 3240 nM in series [3].
Consider `CC(=O)Nc1ncc(CN2CC[C@]3(C2)C[C@@H](Oc2cc(C)nc(C)c2)C3)s1`, for which, in series [3], the IC50 amounted to 550 nM.
Consider `CC(=O)Nc1ncc(CN2CCC3(C2)CN(c2cc(C)nc4ncnn24)C3)s1`, for which the IC50 on Protein O-GlcNAcase is 9330 nM; in series [3], 41 nM.
`CC(=O)Nc1ncc(CN2CCC3(CCN(c4cc(C)nc(C)c4)C3)C2)s1` (racemic): the pKa in series [4] is 10.4. Also, the efflux ratio at 2 h, 5 µM in the series with P-gp (MDR1) was found to be 1.6. In addition, the IC50 at Protein O-GlcNAcase amounted to 141 nM; in [3], 6 nM. The microsomal CLint at 1 h, 1 µM in “in vitro [5]” and in the series “in vitro [6]” was < 8 µL/min/mg in each case.
Take `CC(=O)Nc1ncc(CN2CCC3(CCN(c4cc(C)n5ccnc5n4)C3)C2)s1` (racemic): the efflux ratio at 2 h, 5 µM in the series with P-gp (MDR1) was found to be 1.2. Further, the IC50 on Protein O-GlcNAcase was determined as 437 nM; in series [3] it was 1 nM. Further, the figures for the microsomal CLint at 1 h, 1 µM in the series “in vitro [5]” and in “in vitro [6]” were 16 µL/min/mg and < 8 µL/min/mg, respectively.
Regarding `Cc1cc(N2CCC3(CCN(Cc4ccc5nccnc5c4)C3)C2)n2ncnc2n1` (racemic), the IC50 was > 10000 nM on Protein O-GlcNAcase and 74 nM in [3].
On the same counts, the results for `Cc1cc(N2CCC3(CCN(Cc4ccc5c(c4)OCO5)C3)C2)n2ncnc2n1` (configuration not stated) are > 1000 nM and 129 nM.
The matching figures for `CC(=O)Nc1ncc(CN2CCC3(CCN(c4cc(C)nc(C)n4)C3)C2)s1` (racemic): 170 nM and 13 nM.
On the same counts, the results for `CC(=O)Nc1ncc(CN2CCC3(CCC(COc4cc(C)nc(C)c4)C3)C2)s1` (configuration not stated) are 501 nM and 135 nM.
Take `CC(=O)Nc1ncc(CN2CCC3(CC(COc4cc(C)nc(C)c4)C3)C2)s1` (racemic): in [3], the IC50 was 316 nM.
Take `CC(=O)Nc1ncc(CN2CCC3(CCN(c4cc(C)nc5ncnn45)C3)C2)s1` (configuration not stated): the IC50 is 290 nM in series [7], 575 nM at Protein O-GlcNAcase and 4 nM in [3]. In addition, in the series on P-gp (MDR1), the efflux ratio at 2 h, 5 µM was 13.5. Moreover, the microsomal CLint at 1 h, 1 µM in “in vitro [5]” is < 13 µL/min/mg; in “in vitro [6]”, < 8 µL/min/mg.
`CC(=O)Nc1ncc(CN2CCC3(CC(c4cc(C)nc(C)c4)C3)C2)s1` (racemic): the IC50 is 182 nM on Protein O-GlcNAcase and 36 nM in series [3].
As to `CC(=O)Nc1ncc(CN2CC[C@]3(C2)C[C@H](Oc2cc(C)nc(C)c2)C3)s1`, in [3], the IC50 was 1000 nM.
As for `CC(=O)Nc1ncc(CN2CCC3(CCN(c4cc(C)cc(C)n4)C3)C2)s1` (racemic), the efflux ratio at 2 h, 5 µM in the series with P-gp (MDR1) worked out at 24.8. Further, the IC50 on Protein O-GlcNAcase was determined as 46 nM; in series [3] it was 4 nM. Also, the microsomal CLint at 1 h, 1 µM turned out to be 264 µL/min/mg in “in vitro [5]” and 101 µL/min/mg in “in vitro [6]”.
For `CC(=O)Nc1ncc(CN2CC3(CCN(c4cc(C)nc5ncnn45)C3)C2)s1`, the IC50 is 3300 nM in series [7], 10000 nM at Protein O-GlcNAcase and 34 nM in series [3].
In the case of `CC(=O)Nc1ncc(CN2CCC3(CCC(Cc4cc(C)nc(C)c4)C3)C2)s1` (configuration not stated), the IC50 was found to be 537 nM at Protein O-GlcNAcase and 309 nM in series [3].
For the molecule `Cc1cc(N2CCC3(CCN(Cc4ccc5sc(C)nc5c4)C3)C2)n2ncnc2n1` (racemic), the results for the IC50 (on Protein O-GlcNAcase; in series [3]) were > 1000 nM and 22 nM, respectively.
As for `CC(=O)Nc1ncc(CN2CCC3(CCN(c4cc(C)nc(C(F)(F)F)c4)C3)C2)s1` (racemic), the efflux ratio at 2 h, 5 µM in the series with P-gp (MDR1) is 32.2. In addition, the IC50 came to 380 nM on Protein O-GlcNAcase and 19 nM in [3]. Also, the microsomal CLint at 1 h, 1 µM in “in vitro [5]” stood at 55 µL/min/mg; in the series “in vitro [6]” it was 46 µL/min/mg.
In the case of `CC(=O)Nc1ncc(CN2CCC3(CCC(c4cc(C)nc(C)c4)C3)C2)s1` (configuration not stated), the IC50 at Protein O-GlcNAcase was 214 nM; in series [3] it was 66 nM.
As to `COc1cc(N2CCC3(CCN(Cc4cnc(NC(C)=O)s4)C3)C2)cc(C)n1` (racemic), in the series on P-gp (MDR1), the efflux ratio at 2 h, 5 µM turned out to be 27.7. The IC50 at Protein O-GlcNAcase turned out to be 56 nM; in [3] it was 6 nM. Also, the figures for the microsomal CLint at 1 h, 1 µM in the series “in vitro [5]” and in “in vitro [6]” were 12 µL/min/mg and < 8 µL/min/mg, respectively.
For the molecule `CC(=O)Nc1ncc(CN2CC[C@]3(C[C@@H](Oc4cc(C)nc(C)c4)CO3)C2)s1` (racemic), the IC50 in [3] was 209 nM.
Consider `CC(=O)Nc1ncc(CN2CCC3(CCN(c4cc(C)nc5ccccc45)C3)C2)s1` (single isomer, unassigned; (-)), for which the figures for the IC50 (on Protein O-GlcNAcase; in [3]) were 263 nM and 25 nM, respectively.
`CC(=O)Nc1ncc(CN2CCC3(CC(c4cc(C)nc(C)c4)CO3)C2)s1` (configuration not stated): the figures for the IC50 (on Protein O-GlcNAcase; in [3]) were 603 nM and 21 nM, respectively.
On the same counts, the results for `CC(=O)Nc1ncc(CN2CC[C@]3(C[C@H](Oc4cc(C)nc(C)c4)CO3)C2)s1` (racemic) are 537 nM and 30 nM.
For `CC(=O)Nc1ncc(CN2CCC3(CCN(c4cc(C)nc5ccccc45)C3)C2)s1` (single isomer, unassigned; (+)), in [8], the bioavailability was 23.1%. Besides, the AUC(0-t) at 24 h in series [9] came out at 1940 ng·h/mL. In [10], the Cmax was determined as 331 ng/mL. Also, in series [11], the Vd is 17.8 L/kg. In addition, the clearance in [12] was determined as 55.8 mL/min/kg. In addition, the IC50 on Protein O-GlcNAcase is 17 nM; in series [3], 5 nM. Besides, the microsomal CLint at 1 h, 1 µM in the series “in vitro [5]” was 15 µL/min/mg; in the series “in vitro [6]”, < 8 µL/min/mg.
On to `CC(=O)Nc1ncc(CN2CC[C@]3(C2)C[C@H](Cc2cc(C)nc(C)c2)C3)s1`, for which the IC50 at Protein O-GlcNAcase came out at 240 nM; in series [3] it was 204 nM.
As for `CC(=O)Nc1ncc(CN2CC[C@]3(C2)C[C@@H](Cc2cc(C)nc(C)c2)C3)s1`, the IC50 on Protein O-GlcNAcase is 295 nM; in series [3], 209 nM.

Source of the values: ChEMBL document CHEMBL4673290, “Diazaspirononane Nonsaccharide Inhibitors of O-GlcNAcase (OGA) for the Treatment of Neurodegenerative Disorders” (J Med Chem, 2020).
